Key:
[1] = system: L1210; assay: Antitumor activity against mouse L1210 cells allografted mouse assessed as host survival at 60 mg/kg, ip qd for 9 days relative to control; type: functional; details: route intraperitoneal
Summary of the method: (§1)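 NCI protocol: groups of five to ten mice inoculated ip with approximately 10^6 P-388 or L1210 cells. Drug given over a range of dose levels starting 24 h after implantation, once daily for 9 consecutive days. Survival expressed as %T/C = (average survival of treated)/(average survival of control) × 100.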

[2] = system: P388; assay: Antitumor activity against mouse P388 cells allografted mouse assessed as host survival at 60 mg/kg, ip qd for 9 days relative to control; type: functional; details: route intraperitoneal; summary of the method: as §1
[3] = system: Mus musculus; assay: Toxicity in mouse L1210 cells allografted mouse at 60 mg/kg, ip qd for 9 days; type: organism-based; parameters: dose 60 mg/kg, route intraperitoneal; details: in vivo, 216 h
Summary of the method: (§2)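 Groups of five to ten mice were inoculated ip with about 10^6 L1210 cells and dosed once daily for 9 consecutive days beginning 24 h post-implantation. Toxicity was taken as the average body weight change at the end of drug treatment.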

[4] = system: P388; assay: Antitumor activity against mouse P388 cells allografted mouse assessed as host survival at 40 mg/kg, ip qd for 9 days relative to control; type: functional; details: route intraperitoneal; summary of the method: as §1
[5] = system: L1210; assay: Antitumor activity against mouse L1210 cells allografted mouse assessed as host survival at 50 mg/kg, ip qd for 9 days relative to control; type: functional; details: route intraperitoneal; summary of the method: as §1
[6] = system: Mus musculus; assay: Toxicity in mouse P388 cells allografted mouse at 60 mg/kg, ip qd for 9 days; type: organism-based; parameters: dose 60 mg/kg, route intraperitoneal; details: in vivo, 216 h
Summary of the method: (§3)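 NCI protocol. Groups of five to ten mice were inoculated intraperitoneally with about 10^6 tumor cells. Drug was given ip once daily for 9 consecutive days, starting 24 h after tumor implantation, over a range of dose levels. Toxicity was read as the average body weight change at the end of drug treatment.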

[7] = system: P388; assay: Antitumor activity against mouse P388 cells allografted mouse assessed as host survival at 20 mg/kg, ip qd for 9 days relative to control; type: functional; details: route intraperitoneal; summary of the method: as §1
[8] = system: Mus musculus; assay: Toxicity in mouse L1210 cells allografted mouse at 50 mg/kg, ip qd for 9 days; type: organism-based; parameters: dose 50 mg/kg, route intraperitoneal; details: in vivo, 216 h; summary of the method: as §2
[9] = system: Mus musculus; assay: Toxicity in mouse P388 cells allografted mouse at 40 mg/kg, ip qd for 9 days; type: organism-based; parameters: dose 40 mg/kg, route intraperitoneal; details: in vivo, 216 h; summary of the method: as §3
[10] = system: Mus musculus; assay: Toxicity in mouse P388 cells allografted mouse at 20 mg/kg, ip qd for 9 days; type: organism-based; parameters: dose 20 mg/kg, route intraperitoneal; details: in vivo, 216 h; summary of the method: as §3
[11] = system: Mus musculus; assay: Toxicity in mouse B16 cells allografted mouse at 42 mg/kg, ip qd for 9 days; type: organism-based; parameters: dose 42 mg/kg, route intraperitoneal; details: in vivo, 216 h
Summary of the method: (§4)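 Mice bearing B16 melanoma, dosed ip once daily for 9 days from 24 h after tumor implantation. Toxicity is recorded as the average body weight change at the end of drug treatment.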

[12] = system: B16; assay: Antitumor activity against mouse B16 cells allografted mouse assessed as host survival at 70 mg/kg, ip qd for 9 days relative to control; type: functional; details: route intraperitoneal
Summary of the method: (§5)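 B16 melanoma-bearing mice given drug ip once daily for 9 days, starting 24 h after tumor implantation. Read-out is average survival in days, expressed as %T/C = (average survival of treated mice)/(average survival of control mice) × 100.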

[13] = system: P388; assay: Antitumor activity against mouse P388 cells allografted mouse assessed as host survival at 80 mg/kg, ip qd for 9 days relative to control; type: functional; details: route intraperitoneal; summary of the method: as §1
[14] = system: P388; assay: Antitumor activity against mouse P388 cells allografted mouse assessed as host survival at 70 mg/kg, ip qd for 9 days relative to control; type: functional; details: route intraperitoneal; summary of the method: as §1
[15] = system: B16; assay: Antitumor activity against mouse B16 cells allografted mouse assessed as host survival at 42 mg/kg, ip qd for 9 days relative to control; type: functional; details: route intraperitoneal; summary of the method: as §5
[16] = system: Mus musculus; assay: Toxicity in mouse B16 cells allografted mouse at 116.7 mg/kg, ip qd for 9 days; type: organism-based; parameters: dose 116.7 mg/kg, route intraperitoneal; details: in vivo, 216 h; summary of the method: as §4
[17] = system: Mus musculus; assay: Toxicity in mouse L1210 cells allografted mouse at 70 mg/kg, ip qd for 9 days; type: organism-based; parameters: dose 70 mg/kg, route intraperitoneal; details: in vivo, 216 h; summary of the method: as §2
[18] = system: Mus musculus; assay: Toxicity in mouse L1210 cells allografted mouse at 80 mg/kg, ip qd for 9 days; type: organism-based; parameters: dose 80 mg/kg, route intraperitoneal; details: in vivo, 216 h; summary of the method: as §3
[19] = system: Mus musculus; assay: Toxicity in mouse P388 cells allografted mouse at 80 mg/kg, ip qd for 9 days; type: organism-based; parameters: dose 80 mg/kg, route intraperitoneal; details: in vivo, 216 h; summary of the method: as §3
[20] = system: P388; assay: Antitumor activity against mouse P388 cells allografted mouse assessed as host survival at 90 mg/kg, ip qd for 9 days relative to control; type: functional; details: route intraperitoneal; summary of the method: as §1
[21] = system: B16; assay: Antitumor activity against mouse B16 cells allografted mouse assessed as host survival at 116.7 mg/kg, ip qd for 9 days relative to control; type: functional; details: route intraperitoneal; summary of the method: as §5
[22] = system: Mus musculus; assay: Toxicity in mouse L1210 cells allografted mouse at 90 mg/kg, ip qd for 9 days; type: organism-based; parameters: dose 90 mg/kg, route intraperitoneal; details: in vivo, 216 h; summary of the method: as §3
[23] = system: L1210; assay: Antitumor activity against mouse L1210 cells allografted mouse assessed as host survival at 90 mg/kg, ip qd for 9 days relative to control; type: functional; details: route intraperitoneal; summary of the method: as §1
[24] = system: Mus musculus; assay: Toxicity in mouse B16 cells allografted mouse at 70 mg/kg, ip qd for 9 days; type: organism-based; parameters: dose 70 mg/kg, route intraperitoneal; details: in vivo, 216 h; summary of the method: as §4
[25] = system: L1210; assay: Antitumor activity against mouse L1210 cells allografted mouse assessed as host survival at 80 mg/kg, ip qd for 9 days relative to control; type: functional; details: route intraperitoneal; summary of the method: as §1
[26] = system: Mus musculus; assay: Toxicity in mouse P388 cells allografted mouse at 70 mg/kg, ip qd for 9 days; type: organism-based; parameters: dose 70 mg/kg, route intraperitoneal; details: in vivo, 216 h; summary of the method: as §3
[27] = system: Mus musculus; assay: Toxicity in mouse P388 cells allografted mouse at 90 mg/kg, ip qd for 9 days; type: organism-based; parameters: dose 90 mg/kg, route intraperitoneal; details: in vivo, 216 h; summary of the method: as §3
[28] = system: L1210; assay: Antitumor activity against mouse L1210 cells allografted mouse assessed as host survival at 70 mg/kg, ip qd for 9 days relative to control; type: functional; details: route intraperitoneal; summary of the method: as §1
[29] = system: P388; assay: Antitumor activity against mouse P388 cells allografted mouse assessed as host survival at 100 mg/kg, ip qd for 9 days relative to control; type: functional; details: route intraperitoneal; summary of the method: as §1
[30] = system: Mus musculus; assay: Toxicity in mouse B16 cells allografted mouse at 130 mg/kg, ip qd for 9 days; type: organism-based; parameters: dose 130 mg/kg, route intraperitoneal; details: in vivo, 216 h; summary of the method: as §4
[31] = system: Mus musculus; assay: Toxicity in mouse B16 cells allografted mouse at 216 mg/kg, ip qd for 9 days; type: organism-based; parameters: dose 216 mg/kg, route intraperitoneal; details: in vivo, 216 h; summary of the method: as §4
[32] = Binding affinity to synthetic melanin at 5.8 mg/100 mL after 15 mins by UV-spectroscopic analysis; type: physicochemical; details: 0.25 h
Summary of the method: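 Synthetic melanin was made from DL-Dopa with tyrosinase in 0.1 M phosphate pH 6.6 at 37 °C for 4 h. Melanin suspension (1.1 mg dry weight) was mixed with phosphate buffer (0.05 M, pH 6.4, 5% Me2SO), water, and 1 mL of drug solution (5.8 mg/100 mL). The mixture was shaken 15 min at room temperature and filtered. Unbound drug in the filtrate was measured by UV against a drug-free blank.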

[33] = system: B16; assay: Antitumor activity against mouse B16 cells allografted mouse assessed as host survival at 216 mg/kg, ip qd for 9 days relative to control; type: functional; details: route intraperitoneal; summary of the method: as §5
[34] = system: B16; assay: Antitumor activity against mouse B16 cells allografted mouse assessed as host survival at 130 mg/kg, ip qd for 9 days relative to control; type: functional; details: route intraperitoneal; summary of the method: as §5
[35] = system: B16; assay: Antitumor activity against mouse B16 cells allografted mouse assessed as host survival at 360 mg/kg, ip qd for 9 days relative to control; type: functional; details: route intraperitoneal; summary of the method: as §5
[36] = system: Mus musculus; assay: Toxicity in mouse B16 cells allografted mouse at 360 mg/kg, ip qd for 9 days; type: organism-based; parameters: dose 360 mg/kg, route intraperitoneal; details: in vivo, 216 h; summary of the method: as §4
[37] = system: L1210; assay: Antitumor activity against mouse L1210 cells allografted mouse assessed as host survival at 100 mg/kg, ip qd for 9 days relative to control; type: functional; details: route intraperitoneal; summary of the method: as §1

## CN(C)/N=N\c1ccnc2cc(I)ccc12
[1]
  T/C: 131%
[2]
  T/C: 127%
[3]
  Activity: 2.9%
[4]
  T/C: 130%
[5]
  T/C: 107%
[6]
  Activity: -5.2%
[7]
  T/C: 117%
[8]
  Activity: 4.9%
[9]
  Activity: 5.7%
[10]
  Activity: 10.8%

## CN(C)/N=N\c1ccnc2c(I)cccc12
[11]
  Activity: -1.3%
[12]
  Survival: 20.8 days
  T/C: 99%
[13]
  T/C: 120%
[14]
  T/C: 120%
[15]
  Survival: 20 days
  T/C: 97%
[16]
  Activity: -4.6%
[17]
  Activity: 7.7%
[18]
  Activity: -6.9%
[19]
  Activity: -2.4%
[20]
  T/C: 116%
[21]
  Survival: 19.3 days
  T/C: 92%
[22]
  Activity: -7%
[23]
  T/C: 139%
[24]
  Activity: -1.5%
[25]
  T/C: 129%
[26]
  Activity: 8.2%
[27]
  Activity: -1.6%
[28]
  T/C: 127%

## CN(C)/N=N/c1[nH]cnc1C(N)=O [DACARBAZINE]
[29]
  T/C: 150%
[30]
  Activity: -2.9%
[31]
  Activity: -3.2%
[32]
  Activity: 19.3%
[33]
  Survival: 22.8 days
  T/C: 109%
[34]
  Survival: 22 days
  T/C: 105%
[35]
  Survival: 16 days
  T/C: 76%
[36]
  Activity: -3%
[37]
  T/C: 167%

— ChEMBL document CHEMBL3244044, “Synthesis and antitumor activity of halogen-substituted 4-(3,3-dimethyl-1-triazeno)quinolines” (J Med Chem, 1978)
